Assay outcomes: PubChem, several laboratories
Tb MetRS inh – Trypanosoma brucei MetRS inhibition; 360,000 compounds, 0.4% hits; purified T. brucei MetRS, ATP depletion, Kinase-Glo luminescence; inhibition, % at 11.9 µM;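 active = inhibition above a per-plate cutoff of the control wells' mean inhibition plus 3 SD, cut at about 5.5% in these data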
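assay system = parasite MetRS enzyme | timing = 15 min preincubation, 2 h reaction, all 25 °C | evaluation = percent inhibition relative to median high and low control wells | medium = HEPES buffer containing pyrophosphatase, BSA, spermine, DTT | compound = single dose, 11.9 µM final nominal, 0.9% final DMSO | detection = Kinase-Glo luminescence, ATP depletion format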
Pemphigus Ab inh – inhibitors of pemphigus antibody binding to human desmoglein-3; DSG3-coupled beads, scFv-anti-DSG3-GFP binding, flow cytometry; stronger effect = lower value; binding (percent of control), % at 10 µM; 310,000 compounds, 0.48% hits; AID 588358;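 active = binding more than 3 SD below its plate's average and above zero; inconclusive = below that plate limit but binding exactly zero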
Rce1 inh – blocks yeast Ras-converting enzyme. yeast membranes, quenched prenylated peptide cleavage fluorescence. calls only. 290,000 compounds, 0.27% hits;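 active = fall in fluorescence gain of 50% or more versus controls, with final raw signal at or below 3038400; inconclusive = same 50% fall but final raw signal above 3038400; inactive = fall in fluorescence gain under 50%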
HCV core dimer – blocks dimerization of HCV core protein; TR-FRET GST/Flag-core106 dimerization, 1536-well; inhibition, % at 5 µM; AID 1899; 300,000 compounds, 0.33% hits;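 active = inhibition above the mean of all tested compounds plus 3 SD, set per screening campaign, cut at about 45% in these data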
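Assay system: GST-tagged and Flag-tagged HCV core protein residues 1-106 / Times: compound-protein-antibody incubation 4 h at 22.5 °C / Signal: time-resolved FRET, ex 340 nm, em 617 and 671 nm / Evaluation: % inhibition based on acceptor/donor emission ratio / Benchmarks: wells lacking GST-core106 and wells with excess unlabelled core106 / Repeats: singlicate, one well per compound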
NadD block – inhibitors of Staphylococcus aureus NadD; inhibition, % at 20 µM; purified NadD enzyme, colorimetric absorbance read-out; 360,000 compounds, 0.78% hits; in the data active = inhibition above about 26%
Hits are given with their value; . = inactive; ? = inconclusive; / = no result given; + = active, no number. Hits are enriched below; roughly 1.9% of the tested compounds scored in any of these assays.

SMILES	Tb MetRS inh	Pemphigus Ab inh	Rce1 inh	HCV core dimer	NadD block
O=C(COc1ncnc2cc([N+](=O)[O-])ccc12)NC(=O)NC1CCCCC1	.	.	+	.	.
O=C1NC[C@H](Cc2ccccc2)N(C[C@H]2CCCN2C[C@H](Cc2ccccc2)N2C[C@H](Cc3ccccc3)N(CC3CCCCCC3)C(=O)C2=O)C1=O	.	.	/	/	.
COc1cccc(NC(=O)C2CC(=O)OC23CCOC(C)(C)C3)c1 (configuration not stated)	.	.	.	.	.
COc1cc(NC(=O)C2CC(=O)N(Cc3ccco3)C2)c(OC)cc1Cl (configuration not stated)	.	.	/	/	.
O=C(CN1C(=O)c2ccccc2C1=O)Nc1sc2c(c1C(=O)NCc1ccco1)CCCC2	.	.	.	64	.
COc1ccccc1C(=O)N/C(=C\c1ccccc1)C(=O)NC(C)C(=O)O (configuration not stated)	.	/	.	.	.
CCCCNc1c(-c2ccc(SC(C)CC)c(OC)c2)nc2ccc(C)cn12 (configuration not stated)	.	.	+	.	.
O=S(=O)(c1ccccc1)c1cnn2c(C(F)(F)F)cc(-c3ccc(F)cc3)nc12	.	.	+	.	.
CCC(C)(C)c1ccc(OCCCC[n+]2ccc(C)cc2)c(C(C)(C)CC)c1	/	/	.	.	/
CCCC(=O)N1CCN(c2ccc(NC(=O)c3ccco3)cc2)CC1	.	/	.	.	.
COc1ccc2[nH]c(=O)c(CN(Cc3cccs3)C(=S)NCC3CCCO3)cc2c1 (configuration not stated)	.	.	.	.	.
Cc1nnc(NC(=O)C(C)Sc2nncn2C)s1 (configuration not stated)	.	.	.	.	.
O=c1cc(CN2CCN(c3ccccc3)CC2)nc2scc(-c3ccccc3)n12	.	/	.	46	.
Cc1ccc(Nc2nc(C)c(CCC(C)C)c(=O)[nH]2)cc1	.	.	.	.	.
COc1cccc(N=Nc2ccc(O)c3ncccc23)c1	.	.	.	.	34
CC(C)NC(=O)C1CCN(Cc2cccc(OCc3ccccc3)c2)CC1	.	83	/	/	.
O=C(/C=C/c1ccc(Br)cc1)NC1CCCCCC1	.	.	.	102	.
Cc1ncc(CO)c2c1Oc1nc(-c3ccccc3)nc(SCC(=O)N(C)c3ccccc3)c1C2	/	/	.	.	/
CC(=O)Nc1ccc(S(=O)(=O)Nc2nc3nc(-c4ccccc4)cc(-c4ccccc4)n3n2)cc1	.	?	.	.	.
O=C(Nc1cccc(-c2cn3c(n2)SCC3)c1)c1ccc2c(c1)OCO2	.	.	.	.	.
COc1ccc(C(=O)Oc2ccc(/C=N/NC(=O)c3ccccc3OC)cc2[N+](=O)[O-])cc1	.	-5.1	.	.	.
Cc1ccc(NC(=O)CCNS(=O)(=O)c2cc(Br)cnc2N)c(Cl)c1	/	/	.	.	/
C#CCOCCOCCOCCNc1nc(N2CCN(C(=O)CCCCCCCCCCNC(=O)[C@H](CCCCN)n3cc(C[C@@H](C)CC)nn3)CC2)nc(N2CCN(C(=O)CCCCCCCCCCNC(=O)[C@@H]([C@H](C)O)n3cc(C)nn3)CC2)n1	.	.	/	.	43
O=C(COC(=O)c1ccc2ccccc2c1)NCCCc1ccccc1	.	.	.	.	.
O=C(CSc1nc2ncc(Cl)cc2[nH]1)c1c[nH]c2ccccc12	.	.	.	.	.
SMILES	Tb MetRS inh	Pemphigus Ab inh	Rce1 inh	HCV core dimer	NadD block
O=C1C=CC(=O)c2c(O)c(CO)c(CO)c(O)c21	.	25	/	/	77
COc1cc(NS(=O)(=O)c2ccc(NC(=S)NC(=O)c3sc4ccccc4c3Cl)cc2)nc(OC)n1	.	.	.	.	.
COc1cccc(-c2cccc(-c3nc(C(=O)NCc4ccc(Oc5ccccc5)cc4)cc4c3[C@H](CCO)N(S(=O)C(C)(C)C)C4)c2)c1 (some centres not stated)	.	/	/	/	31
Cc1ccc(C(C)(C)NC(=O)C2CCC(=O)N(CCCN3CCOCC3)C2)cc1 (configuration not stated)	.	.	.	.	.
CCOC(=O)N1CCc2c(sc3nc[nH]c(=O)c23)C1	.	.	.	.	.
O=C(NCc1ccccn1)c1ccc2nc(C3CCCCC3)oc2c1	.	.	.	.	.
O=C(CCN1C(=O)C2CC=C(Cl)CC2C1=O)NCc1ccco1 (configuration not stated)	.	.	.	.	.
Cc1ccc(OCCNC(=O)c2cc(C3CC3)nc3c2cnn3C(C)C)cc1	.	.	/	/	.
O=C(Cc1ccccc1)Nc1ccc(NC(=O)c2cccs2)cc1Cl	.	72	.	.	.
CCOC(=O)Nc1cccnc1Sc1ccc(Cl)cc1	.	.	.	.	.
Nc1c(S(=O)(=O)c2ccccc2)c2nc3ccccc3nc2n1Cc1ccco1	.	.	.	.	.
Nc1nc(SCC(=O)NCC2CCCO2)n[nH]1 (configuration not stated)	.	.	.	.	.
C=CCn1c(O)c(N=NC(=S)Nc2ccccc2F)c2ccccc21	.	3.1	.	.	.
Cc1c(Br)c(C(F)(F)F)nn1CC(=O)N1CCCC1	.	.	.	.	.
CCCCN(CC)CCNC(=O)c1cc2c(-c3ccc(Cl)cc3)nn(C)c2s1	.	.	+	.	.
O=C1CCN(Cc2ccccc2)CCN1[C@H](CSc1ccccc1)Cc1ccccc1	.	.	+	.	.
CC(Sc1nnc(NC(=O)c2cc3ccccc3oc2=O)s1)c1ccccc1 (configuration not stated)	.	72	.	.	.
Cc1ccc(C(=O)CSc2cc(C)[nH]c(=O)n2)cc1	.	.	.	64	.
C#CCOCCOCCOCCNc1nc(N2CCN(C(=O)CCCCCCCCCCNC(=O)[C@H](CCCCN)n3cc(C[C@@H](C)CC)nn3)CC2)nc(N2CCN(C(=O)CCCCCCCCCCNC(=O)[C@H](CCCN=C(N)N)n3cc(C[C@@H](C)CC)nn3)CC2)n1	.	.	/	.	64
COc1ccc(-c2cn3ccc4ccccc4c3n2)cc1	.	86	.	.	.
Cc1ccc(Cn2cnc3c(nnn3Cc3ccc(Cl)cc3)c2=O)cc1	.	73	.	.	.
COc1ccc(OC)c(NC(=O)NCCc2cccc(Cl)c2)c1	.	75	.	.	.
O=C1c2ccccc2-c2onc3ccc(N4CCCC4)c1c23	.	47	.	/	.
Cc1ccc(-n2nc(C(=O)c3ccccc3)n3c(=O)c(Cc4ccccc4)nnc23)cc1	.	.	.	.	.
C/C(=N\OC(=O)c1cccc(C)c1)c1sc(-c2ccccc2)nc1C	.	-28	.	.	.
O=S(=O)(c1ccc2nc(-c3ccco3)c(-c3ccco3)nc2c1)N1CCOCC1	.	.	.	59	.
COc1ccc(-c2cc(-c3ccc(OC)cc3)c(C#N)c(SC)n2)cc1	.	.	.	75	.
CCOC(=O)c1cc2c(=O)[nH]ccc2nc1C	.	.	+	.	.
